Data: article PMC4195389 (Journal of the American Chemical Society, 2014)

Columns and labels:
[1] = test system: HCT116N and HCT116O cells; test: MTT cytotoxicity assay; type: cell-based; settings: 72 h
Outline: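 HCT116N and HCT116O cells are seeded at 50,000 cells/well in 96-well format and exposed to test compound for 72 h. MTT labelling follows for 4 h at 37 °C under 5% CO2, and formazan is dissolved in acidified SDS. The read-out is A570 minus A690 background. Percent viability is formazan of treated over untreated cells. Differential cytotoxicity is the difference in percent viability between the two lines.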

[2] = Metalloinsertor pH titrations; type: physicochemical; settings: chrysi immine proton; ambient temperature, 0.1 M NaCl; racemic mixtures
Outline: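 Test compound at 25 μM in 0.1 M NaCl is titrated from about pH 4.5 to 10.5 and back with 6 mM NaOH or 10 mM HCl, with pH followed by electrode. A UV-vis spectrum is recorded after each addition. Absorbance at one strongly changing wavelength is plotted against pH, and pKa is taken from the inflection of the sigmoid. Values from three separate experiments are pooled and averaged.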

[3] = test system: HCT116N cells (MMR-proficient) and HCT116O cells (MMR-deficient); type: cell-based
[4] = test system: HCT116N cells (MMR-proficient); test: Cell death mode flow cytometry assay; type: cell-based; settings: 72 h
Outline: (§1)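 HCT116 cells, grown in RPMI 1640 with 10% FBS, glutamine, non-essential amino acids, pyruvate, penicillin/streptomycin and 400 μg/mL G418 at 37 °C under 5% CO2, are exposed to test compound (0–0.5 μM) for 72 h. They are then trypsinized, washed in cold PBS, pelleted and resuspended in PBS at 10^6 cells/mL. Staining is 30 min with propidium iodide (1 μg/mL final) plus YO-PRO-1 (50 nM final). Flow-cytometry events are gated as live, apoptotic, necrotic or dead.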

[5] = test system: HCT116O cells (MMR-deficient); test: Cell death mode flow cytometry assay; type: cell-based; settings: 72 h
Outline: as §1

[6] = test system: matched sites in the DNA duplex; test: Binding competition gels with [Rh; settings: competition with 4 μM [Rh(bpy)2(phi)]3+; up to 1:15 DNA:complex; data not shown
[7] = test system: 36-mer DNA duplex containing a CC mismatch; type: binding
[8] = test system: DNA hairpin 5′-[…]-3′ with CC mismatch; test: Covalent DNA binding assay; settings: 30 min at 37 °C; neutral phosphate buffer or 5 mM glutathione

Molecule	optimal concentration for differential cytotoxicity [1] [nM]	pKa [2]	concentration required for optimal differential activity [3] [µM]	differential inhibition (difference in %BrdU incorporation between HCT116N and HCT116O cells) [3] [%]	also measured
[Rh(chrysi)(phen)(DPE)]Cl2 [[Rh(chrysi)(phen)(DPE)]^2+]	6000	8.7 ± 0.2	3	55 ± 2	–
[Rh(HDPA)2(chrysi)]^3+ [reference compound]	25000	–	10	–	–
[Rh(chrysi)(phen)(PyOctanol)]Cl2 [[Rh(chrysi)(phen)(PyOctanol)]^2+]	480	–	–	–	–
[Rh(chrysi)(phen)(PPO)]Cl2 [[Rh(chrysi)(phen)(PPO)]^2+]	320	8.3 ± 0.3	0.3	62 ± 2	live cells ([4]; 0.2 μM): 57 ± 7%; cells in the apoptotic region ([4]; following metalloinsertor treatment): 25 ± 7%; mode of cell death ([5]; 0.2 or 0.5 μM, HCT116O versus HCT116N): induces necrosis preferentially in the MMR-deficient HCT116O cell line; live cells ([5]; HCT116O, 0.2 μM): 28 ± 6%; necrotic cells ([5]; HCT116O, 0.2 μM): 13 ± 2%; cells in the apoptotic region ([5]; HCT116O, following metalloinsertor treatment): 17 ± 7%
N.N.[Cl][Pt][Cl] [cisplatin, cis-diamminedichloroplatinum, reference compound]	–	–	–	–	concentration required for optimal biological activity [3]: 6 μM
Δ-[Rh(chrysi)(phen)(DPE)]^2+	–	–	–	–	binding at matched sites [6]: no binding at matched sites; lower binding affinity for mismatched DNA as compared to Δ-[Rh(bpy)2(chrysi)]3+ [7]: ~5 fold
Λ-[Rh(chrysi)(phen)(DPE)]^2+	–	–	–	–	binding at matched sites [6]: no binding at matched sites
[Rh(chrysi)(phen)(PPE)]Cl2 [[Rh(chrysi)(phen)(PPE)]^2+]	720	8.9 ± 0.4	1	53 ± 7	covalent DNA binding [8]: no covalent DNA binding
